M4 PAM – CHRM4 positive allosteric modulation; 0.4% of 360,000 active; P08173; CHO-K1 hM4/Gqi5, Fluo-8 calcium fluorescence, ACh EC20; 0% = ACh EC20, 100% = maximal ACh; activation, % at 3 µM; AID 624126;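 active = activation above its plate's cutoff, the mean activation of sample wells plus 3 SD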
Target sequence (P08173 whole entry, looked up): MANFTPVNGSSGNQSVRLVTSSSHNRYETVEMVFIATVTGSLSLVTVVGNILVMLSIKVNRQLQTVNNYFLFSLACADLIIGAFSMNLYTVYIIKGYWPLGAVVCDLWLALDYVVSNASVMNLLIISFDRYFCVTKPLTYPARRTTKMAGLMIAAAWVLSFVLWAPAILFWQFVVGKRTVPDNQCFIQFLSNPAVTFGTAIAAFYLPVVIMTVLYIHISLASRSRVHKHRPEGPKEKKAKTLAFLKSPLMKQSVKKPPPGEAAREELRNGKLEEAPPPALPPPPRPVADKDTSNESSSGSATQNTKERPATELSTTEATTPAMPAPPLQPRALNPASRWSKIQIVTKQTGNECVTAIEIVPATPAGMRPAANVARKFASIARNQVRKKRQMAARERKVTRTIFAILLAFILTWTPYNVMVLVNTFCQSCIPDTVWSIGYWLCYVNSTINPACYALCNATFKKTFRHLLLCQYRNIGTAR
M5 PAM – potentiates acetylcholine response at human M5 receptor; AID 624038; CHO-K1 hM5, Fluo-8 calcium, ACh EC20 PAM; 0% = ACh EC20, 100% = ACh EC100; P08912; 0.3% of 360,000 active; activation, % at 3 µM;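 active = activation above the run cutoff, the mean activation of all test compounds plus 3 SD, cut at about 18% in these data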
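Assay system: CHO-K1 hM5 cells / Incubation: Fluo-8 loading 80 min at 37 °C plus 30 min room temperature / Technique: Fluo-8 calcium dye fluorescence, kinetic read / Repeats: single replicate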
CHRM5 agonist – CHRM5 agonism in calcium assay. activation, % at 3 µM. 0.19% of 360,000 active. CHO-K1 hM5 cells, Fluo-8 calcium fluorescence; 0% DMSO wells, 100% maximal acetylcholine response. P08912;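 active = activation above the run's mean over test compounds plus 3 SD, cut at about 23% in these data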;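 also: signal is peak over basal fluorescence ratio across the kinetic read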
M4 ag – CHRM4 agonism in calcium assay; CHO-K1 hM4/Gqi5, Fluo-8 calcium fluorescence; vehicle 0%, full acetylcholine response 100%; activation, % at 3 µM; P08173; AID 624127; 0.14% of 360,000 active;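 active = activation above the run mean over all test wells plus 3 SD, cut at about 32% in these data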;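 also: peak over basal fluorescence ratio per well then scaled between controls; 0% = DMSO wells and 100% = acetylcholine at EC100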
M4 antag – antagonists of human muscarinic M4 receptor (CHRM4); P08173; CHO-hM4 cells, ACh EC80, Fluo-8 calcium fluorescence; inhibition, % at 3 µM; 0.73% of 360,000 active;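 active = inhibition above its plate's cutoff, the mean inhibition of sample wells plus 3 SD, cut at about 27% in these data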;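 also: 0% = acetylcholine EC80 with DMSO and 100% = DMSO without agonist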
CHRM5 antagonist – blocks acetylcholine activation of human M5 receptor. P08912. CHO-hM5 cells, Fluo-8 calcium fluorescence, ACh EC80. inhibition, % at 3 µM. 0.59% of 360,000 active;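 active = inhibition above a per-plate cutoff, the mean of that plate's test compounds plus 3 SD, cut at about 27% in these data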;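 also: 0% = acetylcholine EC80 with DMSO and 100% = DMSO without agonist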
* = called active by the depositor. Compounds with a hit are over-represented: about 1.9% of the library has one in this group of screens.

How did c1ccc(C2(N3CCCCC3)CCCCC2)cc1 do in these assays?
M4 PAM: -10; M5 PAM: -16; CHRM5 agonist: -6; M4 ag: 1; M4 antag: -4; CHRM5 antagonist: 5

How did c1ccc2c(CN3CCCCCCC3)c[nH]c2c1 do in these assays?
M4 PAM: -22; M5 PAM: -4; CHRM5 agonist: -4; M4 ag: 0; M4 antag: 32*; CHRM5 antagonist: 6

What do the screens show for `Clc1ccc2c(c1)C(OC1CN3CCC1CC3)c1ccccc1CS2` (stereo unspecified)?
M4 PAM: -42; M5 PAM: -18; CHRM5 agonist: -2; M4 ag: 16; M4 antag: 99*; CHRM5 antagonist: 99*

How did C[C@]12CCC(=O)C=C1C=CC1C2CC[C@]2(C)C(=O)CCC12 (stereo partly specified) do in these assays?
M4 PAM: 7; M5 PAM: 4; CHRM5 agonist: 1; M4 ag: 2; M4 antag: -3; CHRM5 antagonist: -6

Results for C[N+](C)(C)c1ccccc1 ?
M4 PAM: 1; M5 PAM: -17; CHRM5 agonist: 52*; M4 ag: 2; M4 antag: -6; CHRM5 antagonist: -1

How did CCOC(=O)/C(CCCN(CC)CC)=N\O do in these assays?
M4 PAM: -19; M5 PAM: -16; CHRM5 agonist: -11; M4 ag: 0; M4 antag: 34*; CHRM5 antagonist: 35*

What do the screens show for `COC1CC2C=C(C)C=CC=CC(=O)NC(c3ccccc3)CC=CCCC(O)CC(=O)C2=C1O` (stereo unspecified)?
M4 PAM: -14; M5 PAM: -20; CHRM5 agonist: 16; M4 ag: 21; M4 antag: 87*; CHRM5 antagonist: 54*

What do the screens show for `c1ccc(C2CN3CCC2CC3)cc1` (stereo unspecified)?
M4 PAM: -13; M5 PAM: -18; CHRM5 agonist: -18; M4 ag: 0; M4 antag: 11; CHRM5 antagonist: 6

Results for COC(=O)C1=C(c2ccc(C(C)=O)cc2)C[C@@H]2CC[C@H]1N2C(=O)NCc1ccc(F)cc1 ?
M4 PAM: -7; M5 PAM: -2; CHRM5 agonist: -1; M4 ag: 1; M4 antag: 10; CHRM5 antagonist: 8

Results for COc1ccccc1Sc1ccccc1CC(C)N (stereo unspecified) ?
M4 PAM: 9; M5 PAM: 2; CHRM5 agonist: -5; M4 ag: 10; M4 antag: 8; CHRM5 antagonist: 8

What do the screens show for `COC(=O)N(c1ccccc1)P(=O)(Oc1ccccc1)Oc1ccccc1`?
M4 PAM: -2; M5 PAM: -7; CHRM5 agonist: -5; M4 ag: 2; M4 antag: 2; CHRM5 antagonist: 2

Results for CCOC(=O)C1=C(NC(=S)NC(=O)c2ccccc2)c2ccccc2CC12CCCC2 ?
M4 PAM: -10; M5 PAM: -12; CHRM5 agonist: 2; M4 ag: 7; M4 antag: 14; CHRM5 antagonist: 6

What do the screens show for `CCOC(C(=O)OCCC[N+](C)(CC)CC)(c1ccccc1)c1ccccc1`?
M4 PAM: -14; M5 PAM: -22; CHRM5 agonist: -6; M4 ag: 1; M4 antag: 21; CHRM5 antagonist: 55*

How did O=c1[nH]c(=O)n(-c2ccccc2)c(O)c1/C=C/C=Nc1ccccc1 do in these assays?
M4 PAM: 2; M5 PAM: -5; CHRM5 agonist: 4; M4 ag: 6; M4 antag: -4; CHRM5 antagonist: 2

What do the screens show for `CC(=O)OC(C)(C)/C=C/C(=O)C(C)(O)C1C(O)CC2(C)C3CC=C4C(CC(O)C(=O)C4(C)C)C3(C)C(=O)CC12C` (stereo unspecified)?
M4 PAM: 16*; M5 PAM: 5; CHRM5 agonist: 3; M4 ag: 1; M4 antag: -8; CHRM5 antagonist: -3

Results for CCN1CCN(CC(c2ccccc2)c2ccccc2)CC1 ?
M4 PAM: -11; M5 PAM: -34; CHRM5 agonist: -20; M4 ag: 2; M4 antag: 21; CHRM5 antagonist: 36*

How did CN1C2CCC1CC(OC(=O)c1cccc(O)c1)C2 (stereo unspecified) do in these assays?
M4 PAM: -10; M5 PAM: -23; CHRM5 agonist: -6; M4 ag: 0; M4 antag: 7; CHRM5 antagonist: 20

How did CC1=CC2OC3CC4OC(=O)C=CC=CC(=O)OCCC(C)C(O)C(=O)OCC2(CC1O)C4(C)C31CO1 (stereo unspecified) do in these assays?
M4 PAM: -5; M5 PAM: -16; CHRM5 agonist: 1; M4 ag: 9; M4 antag: -2; CHRM5 antagonist: 13

What do the screens show for `CN1CCN(CCOC2c3ccccc3CSc3ccc(Cl)cc32)CC1` (stereo unspecified)?
M4 PAM: -43; M5 PAM: -17; CHRM5 agonist: -2; M4 ag: 11; M4 antag: 83*; CHRM5 antagonist: 54*

Results for CC1(C)OC(c2ccccc2)=C/C(=C/C=C2C(=O)NC(=O)NC2=O)O1 ?
M4 PAM: -8; M5 PAM: -19; CHRM5 agonist: 75*; M4 ag: 20; M4 antag: 3; CHRM5 antagonist: 14

How did CC[N+](C)(CC)CCCOC(=O)C(O)(c1ccccc1)C1CCCCC1 (stereo unspecified) do in these assays?
M4 PAM: -24; M5 PAM: -33; CHRM5 agonist: -11; M4 ag: 1; M4 antag: 99*; CHRM5 antagonist: 98*

Results for CCC(CC)C1C(C#N)=C(N)Oc2c1c(=O)oc1ccccc21 (stereo unspecified) ?
M4 PAM: 0; M5 PAM: -2; CHRM5 agonist: 3; M4 ag: 11; M4 antag: -2; CHRM5 antagonist: 2

How did Cc1ccccc1OCCN=Cc1c(O)n(C)c(=O)n(C)c1=O do in these assays?
M4 PAM: -3; M5 PAM: -3; CHRM5 agonist: 5; M4 ag: 4; M4 antag: -2; CHRM5 antagonist: -5

How did CCOc1cccc(CNCCc2c(C)[nH]c3ccc(OC(F)(F)F)cc23)c1O do in these assays?
M4 PAM: -12; M5 PAM: -15; CHRM5 agonist: 24*; M4 ag: 43*; M4 antag: 29*; CHRM5 antagonist: 42*

Screening data as filed in PubChem.
